Data on one compound can be found in ChEMBL document CHEMBL3526139, “Clinical pharmacokinetics, metabolism, and drug-drug interaction of carfilzomib” (Drug Metab Dispos, 2013).

The subject of data set [1] is Plasma. Briefly: Drug metabolism in plasma of iv dosed human patient with relapsed and refractory hematological malignancies assessed as morpholino-hPhe metabolite formation administered on days 1, 2, 8, 9, 15 and 16 of 28-day cycle over 2 to 10 mins by LC-MS/MS analysis. It counts as ADME, organism-based. The conditions noted are these: in vivo.
For data set [2], the target named is T1, Cytochrome P450 3A (Homo sapiens, UniProt P08684+P20815+Q9HB55+P24462). Briefly: Time-dependent inhibition of CYP3A in human liver microsomes assessed as testosterone 6-hydroxylation using testosterone as substrate measured after 25-fold diution by LC-MS/MS analysis in presence of NADPH. It counts as ADME. In a few lines: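 Pooled HLM (16 donors, mixed gender) preincubated in duplicate with carfilzomib 0, 0.5, 1, 3, 5 and 8 µM plus NADPH-generating system (1 mM NADP, 5 mM glucose-6-phosphate, 1 unit/mL G6PDH) for 0–30 min. Microsomal protein in preincubation: 2.5 mg/mL (testosterone) or 1.25 mg/mL (midazolam). Aliquots then diluted 25-fold into 50 mM potassium phosphate, 3 mM MgCl2, 1 mM EDTA, pH 7.4. Residual activity measured over 5 min with testosterone 200 µM or midazolam 40 µM plus NADPH-generating mixture, 37°C. KI and kinact derived.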
For orientation: Microsomes from liver hold many membrane-bound enzymes, among them those of drug oxidation.

Data set [3] can be described thus: Drug excretion in urine of iv dosed human patient with relapsed and refractory hematological malignancies assessed as morpholino-hPhe-Leu metabolite formation administered on days 1, 2, 8, 9, 15 and 16 of 28-day cycle over 2 to 10 mins by LC-MS/MS analysis. The class given is ADME, organism-based. To be noted: in vivo.
For data set [4], the system named is Plasma. Briefly: Drug metabolism in plasma of human multiple myeloma patient assessed as morpholino-hPhe-Leu metabolite formation at 15 mg/m'2, iv administered as single dose measured within first 30 mins after end of drug infusion by LC-MS/MS analysis. The class given is ADME, organism-based. The conditions noted are these: in vivo, 0.5 h. The method, boiled down:
(§1)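 Patients with multiple myeloma received a single 15 mg/m2 carfilzomib dose. Plasma was sampled pre-dose, at end of infusion, at 5, 15, 30 min and at 1, 1.5, 2, 4, 6, 24 h. Samples were protein-precipitated and analyzed by LC-MS/MS (metabolites 0.500–500 ng/mL) with deuterated internal standards.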

A further data set addresses Cytochrome P450 2C19 (Homo sapiens, UniProt P33261). Briefly: Drug metabolism in pooled human hepatocytes assessed as disapperance rate at 1 uM by LC-MS/MS analysis in presence of 10 uM CYP2C19 inhibitor (+)-N-3-benzylnirvanol. It counts as ADME, cell-based, Hepatocyte. The method, boiled down: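 Pooled human hepatocytes in suspension (~0.5 x 10^6 viable cells/mL) were incubated with 1 µM carfilzomib at 37°C under 5% CO2, with or without isoform-selective CYP chemical inhibitors. Reactions were quenched with acetonitrile at 0, 15, 30, 60 and 120 min. Carfilzomib was quantified by non-validated LC-MS/MS after protein precipitation.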

For data set [5], the system named is Plasma. Briefly: Drug metabolism in plasma of human multiple myeloma patient assessed as morpholino-hPhe metabolite formation at 15 mg/m'2, iv administered as single dose measured within first 30 mins after end of drug infusion by LC-MS/MS analysis. The conditions noted are these: in vivo, 0.5 h. It counts as ADME, organism-based. The method, boiled down:
as §1

Data set [6] in a line: Plasma clearance in human patient with relapsed solid tumor at 20 mg/m'2, iv administered on days 1, 2, 8, 9, 15 and 16 of 28-day cycle over 2 to 10 mins measured on day 16 of cycle 1 by LC-MS/MS analysis. The class given is ADME, organism-based. In a few lines:
(§2)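 Patients with relapsed solid tumors (n=3) received carfilzomib IV at 20 mg/m2. Plasma was sampled on Days 1 and 16 of Cycle 1 before dosing, at end of administration, and at 5, 15, 30 min and 1, 2, 4 h after. Samples underwent solid phase extraction and LC-MS/MS with d10-carfilzomib internal standard over 0.100–200 ng/mL. Parameters were derived noncompartmentally (constant IV infusion model) from actual elapsed time from infusion start.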

The subject of data set [7] is CYP3A. Briefly: Decrease in CYP3A gene expression in human hepatocytes at 2.5 uM after 3 days by qPCR analysis. The class given is ADME, cell-based, Hepatocyte. In a few lines: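 Hepatocytes were treated 3 days with carfilzomib (0.1–2.5 µM) or 0.08% DMSO, renewed daily. CYP3A mRNA was measured in 3 donors and CYP1A2 mRNA in one additional donor, both by qPCR. Values are triplicate means relative to DMSO.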

The nature of data set [8]: Plasma clearance in human patient with relapsed solid tumor at 20 mg/m'2, iv administered over 2 to 10 mins on days 1, 2, 8, 9, 15 and 16 of 28-day cycle measured on day 1 of cycle 1 by LC-MS/MS analysis. It counts as ADME, organism-based. In a few lines:
as §2

The target in data set [9] is T1, Cytochrome P450 3A. Briefly: Time-dependent inhibition of CYP3A in human liver microsomes preincubated for 30 mins with carfilzomib by LC-MS/MS analysis. The class given is ADME. The conditions noted are these: microsomes. The method, boiled down: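 Pooled HLM (16 donors) given carfilzomib 0.01–10 µM in duplicate at 37°C with a 30-min preincubation before probe substrate was added. Substrate was set near Km (testosterone Km 100 µM; midazolam Km 3.8 µM). Protein was 0.1 mg/mL, or 0.05 mg/mL with midazolam. Metabolite formation was read by LC-MS/MS after 5 min and expressed relative to 0.5% acetonitrile controls to give IC50.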

The target of data set [10] is CYP3A (Homo sapiens, UniProt P08684+P20815+P24462+Q9HB55). The data set can be described thus: Inhibition of CYP3A in human liver microsomes assessed as substrate metabolite formation using midazolam as substrate measured after 5 mins by LC-MS/MS analysis. The class given is ADME. The conditions noted are these: probe midazolam. The method, boiled down: (§3)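 Pooled HLM from 16 donors were incubated at 37°C in duplicate with carfilzomib 0.01–10 µM and probe substrate at about its Km. Substrates were phenacetin, amodiaquine, diclofenac, S-mephenytoin, dextromethorphan, testosterone and midazolam. Protein was 0.1 mg/mL, or 0.05 mg/mL with midazolam. Reactions ran 5 min without preincubation, then were quenched with acetonitrile. Metabolites were measured by LC-MS/MS relative to 0.5% acetonitrile controls.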

A further data set concerns the target T2, Cytochrome P450 1A2 (Homo sapiens, UniProt P05177).
T2 sequence (P05177 whole entry): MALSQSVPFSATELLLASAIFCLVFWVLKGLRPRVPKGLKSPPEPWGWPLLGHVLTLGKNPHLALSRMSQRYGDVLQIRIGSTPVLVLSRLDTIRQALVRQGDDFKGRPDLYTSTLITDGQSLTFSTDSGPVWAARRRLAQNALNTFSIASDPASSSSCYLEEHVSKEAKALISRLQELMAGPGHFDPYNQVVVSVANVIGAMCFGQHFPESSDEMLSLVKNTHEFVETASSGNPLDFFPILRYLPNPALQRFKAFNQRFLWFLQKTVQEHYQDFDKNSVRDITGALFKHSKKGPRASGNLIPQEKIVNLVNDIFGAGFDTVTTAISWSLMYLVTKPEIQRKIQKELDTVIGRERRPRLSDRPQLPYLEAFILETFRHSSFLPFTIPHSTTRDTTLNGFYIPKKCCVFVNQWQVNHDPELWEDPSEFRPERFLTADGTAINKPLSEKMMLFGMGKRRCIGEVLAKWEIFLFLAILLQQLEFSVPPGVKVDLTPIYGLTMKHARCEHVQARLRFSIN
Briefly: Inhibition of CYP1A2 in human liver microsomes using phenacetin as substrate after 5 mins by LC-MS/MS analysis. The class given is ADME. The method, boiled down:
as §3

The nature of data set [11]: AUC last in human patient with relapsed solid tumor at 20 mg/m'2, iv administered on days 1, 2, 8, 9, 15 and 16 of 28-day cycle over 2 to 10 mins measured on day 1 of cycle 1 by LC-MS/MS analysis. It counts as ADME, organism-based. On the set-up: route intravenous, time 0 - last. The conditions noted are these: plasma. The method, boiled down: as §2

Where only a bound is given, the exact number is not on record here.

Sequence of Cytochrome P450 2C19 (P33261 whole entry, canonical isoform): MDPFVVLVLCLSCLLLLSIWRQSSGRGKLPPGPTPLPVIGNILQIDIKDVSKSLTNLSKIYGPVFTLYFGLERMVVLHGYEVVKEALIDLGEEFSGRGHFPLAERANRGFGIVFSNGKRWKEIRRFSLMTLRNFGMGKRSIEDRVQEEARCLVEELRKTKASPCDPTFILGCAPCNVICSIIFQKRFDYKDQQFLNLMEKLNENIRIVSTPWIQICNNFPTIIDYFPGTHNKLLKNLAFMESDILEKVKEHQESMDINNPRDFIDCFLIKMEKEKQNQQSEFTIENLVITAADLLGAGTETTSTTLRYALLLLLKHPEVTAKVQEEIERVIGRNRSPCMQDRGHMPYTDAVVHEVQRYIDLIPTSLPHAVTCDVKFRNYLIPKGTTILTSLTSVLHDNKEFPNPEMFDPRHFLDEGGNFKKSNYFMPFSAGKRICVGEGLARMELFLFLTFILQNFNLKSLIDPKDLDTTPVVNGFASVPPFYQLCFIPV

One may read the clearance as the volume of plasma or blood freed of the substance per unit of time. Lower therefore signals a low capacity for elimination. A word on the inhibition: it is the percentage by which the read-out fell short of the control. Usually IC50 stands for the concentration at which inhibition is half-maximal. As a reminder, the AUC(0-t) is the area under the concentration-time curve up to a stated or last time point. High values mean more exposure, low ones less exposure. As for `CC(C)C[C@H](NC(=O)[C@H](CCc1ccccc1)NC(=O)CN1CCOCC1)C(=O)N[C@@H](Cc1ccccc1)C(=O)N[C@@H](CC(C)C)C(=O)[C@@]1(C)CO1` [CARFILZOMIB], the Drug metabolism entry in the data set with Plasma [1] is “metabolite_detected”; with Plasma [4], “metabolite_detected”; on Cytochrome P450 2C19 it was 0.016 min⁻¹; in the data set on Plasma [5] it was “metabolite_detected”. Further, the “inhibition (INH)” value is reported as “Active” at Cytochrome P450 3A [2] and “Dose-dependent effect” at Cytochrome P450 3A [9]. Also, the Drug excretion entry in data set [3] was “metabolite_detected”. The clearance in data set [6] was 2270 mL/min; in [8], 2430 mL/min. Also, in the data set with CYP3A [7], the inhibition at 72 h, 2.5 µM was above 95%. For the same compound, at CYP3A [10], the IC50 at 5 min amounted to 1700 nM. The half-inhibitory concentration (IC50) at Cytochrome P450 1A2 is above 10000 nM. This compound showed an area under the curve AUC(0-t) in data set [11] of 238 ng·h/mL.
